Measured values from ChEMBL document CHEMBL1142672 (J Med Chem, 2005).
Calls of active or inactive are those of the source. No cut-off for these calls is given here.

Assays:
[1] = biological target: Phosphodiesterase 3 (Homo sapiens) (UniProt Q14432+Q13370); assay: Inhibition of [3H]cAMP binding to human phosphodiesterase 3 at 30 uM; Inactive; format: protein assay
Summary of the method: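 Enzyme isolated from freshly collected human platelets. [3H]cAMP SPA kit assay, substrate at 200 nM (near Km under assay conditions). Compounds tested at 30 µM.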

[2] = biological target: cGMP-specific 3',5'-cyclic phosphodiesterase (Homo sapiens) (UniProt O76074); assay: Inhibition of [3H]cGMP binding to human Phosphodiesterase 5 at 30 uM; Inactive
[3] = biological target: Phosphodiesterase 4 (Homo sapiens, UniProt P27815+Q08499+Q07343+Q08493); assay: Inhibition of [3H]cAMP binding to human lung Phosphodiesterase 4; format: protein assay
[4] = biological target: T1, 3',5'-cyclic-AMP phosphodiesterase 4D (Homo sapiens, UniProt Q08499); assay: Inhibition of [3H]cAMP binding to recombinant human Phosphodiesterase 4D3 (PDE4D3) in baculovirus expression system
[5] = biological target: T1, 3',5'-cyclic-AMP phosphodiesterase 4D; assay: Inhibition of [3H]cAMP binding to recombinant human Phosphodiesterase 4D5 (PDE4D5) in baculovirus expression system
[6] = biological target: 3',5'-cyclic-AMP phosphodiesterase 4A (Homo sapiens, UniProt P27815); assay: Inhibition of [3H]cAMP binding to recombinant human Phosphodiesterase 4AL (PDE4AL) in baculovirus expression system
[7] = biological target: T1, 3',5'-cyclic-AMP phosphodiesterase 4D; assay: Inhibition of [3H]cAMP binding to recombinant human Phosphodiesterase 4DE (PDE4DE) in baculovirus expression system
[8] = biological target: 3',5'-cyclic-AMP phosphodiesterase 4B (Homo sapiens, UniProt Q07343); assay: Inhibition of [3H]cAMP binding to recombinant human Phosphodiesterase 4BL (PDE4BL) in baculovirus expression system
Sequence of 3',5'-cyclic-AMP phosphodiesterase 4B (Q07343 whole entry): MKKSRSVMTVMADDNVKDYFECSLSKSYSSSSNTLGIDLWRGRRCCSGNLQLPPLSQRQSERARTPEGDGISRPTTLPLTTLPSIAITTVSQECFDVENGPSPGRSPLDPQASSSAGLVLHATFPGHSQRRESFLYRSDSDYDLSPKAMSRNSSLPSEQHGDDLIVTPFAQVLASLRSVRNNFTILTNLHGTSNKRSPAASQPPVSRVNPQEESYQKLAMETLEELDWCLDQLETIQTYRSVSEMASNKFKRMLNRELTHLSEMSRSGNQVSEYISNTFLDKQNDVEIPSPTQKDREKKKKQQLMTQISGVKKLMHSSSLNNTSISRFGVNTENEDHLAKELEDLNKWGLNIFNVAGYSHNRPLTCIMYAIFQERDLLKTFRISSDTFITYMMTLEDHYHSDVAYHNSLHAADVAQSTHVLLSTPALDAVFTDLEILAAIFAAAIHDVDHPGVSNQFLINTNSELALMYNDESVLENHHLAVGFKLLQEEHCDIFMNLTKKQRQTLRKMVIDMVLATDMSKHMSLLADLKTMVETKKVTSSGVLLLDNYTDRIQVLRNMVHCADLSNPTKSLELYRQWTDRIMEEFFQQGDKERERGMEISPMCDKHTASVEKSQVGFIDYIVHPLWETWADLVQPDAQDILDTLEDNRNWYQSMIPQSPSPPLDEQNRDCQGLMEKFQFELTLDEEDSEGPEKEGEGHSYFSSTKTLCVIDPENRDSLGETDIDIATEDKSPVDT

T1 sequence (Q08499 whole entry): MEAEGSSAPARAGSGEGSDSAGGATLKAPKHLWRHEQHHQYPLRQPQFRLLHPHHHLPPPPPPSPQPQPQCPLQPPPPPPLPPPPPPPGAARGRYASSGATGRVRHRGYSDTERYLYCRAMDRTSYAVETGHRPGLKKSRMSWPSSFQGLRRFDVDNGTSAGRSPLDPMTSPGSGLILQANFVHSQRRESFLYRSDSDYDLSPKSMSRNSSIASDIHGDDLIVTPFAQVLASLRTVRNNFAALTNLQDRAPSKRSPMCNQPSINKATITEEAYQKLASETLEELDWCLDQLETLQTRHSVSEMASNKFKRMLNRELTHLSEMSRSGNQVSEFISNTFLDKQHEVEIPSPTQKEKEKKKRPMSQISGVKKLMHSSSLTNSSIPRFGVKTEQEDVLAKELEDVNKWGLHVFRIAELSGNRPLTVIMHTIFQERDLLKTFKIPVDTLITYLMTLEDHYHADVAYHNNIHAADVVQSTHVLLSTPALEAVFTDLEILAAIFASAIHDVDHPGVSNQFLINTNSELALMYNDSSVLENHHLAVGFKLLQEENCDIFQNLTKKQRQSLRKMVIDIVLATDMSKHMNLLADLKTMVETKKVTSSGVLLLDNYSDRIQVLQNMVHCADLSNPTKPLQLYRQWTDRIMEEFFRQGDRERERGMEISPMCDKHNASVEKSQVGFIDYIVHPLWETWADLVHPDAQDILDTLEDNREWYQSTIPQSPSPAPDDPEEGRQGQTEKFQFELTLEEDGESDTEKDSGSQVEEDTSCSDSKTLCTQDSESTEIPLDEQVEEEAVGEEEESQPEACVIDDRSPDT
Sequence of 3',5'-cyclic-AMP phosphodiesterase 4A (P27815 whole entry): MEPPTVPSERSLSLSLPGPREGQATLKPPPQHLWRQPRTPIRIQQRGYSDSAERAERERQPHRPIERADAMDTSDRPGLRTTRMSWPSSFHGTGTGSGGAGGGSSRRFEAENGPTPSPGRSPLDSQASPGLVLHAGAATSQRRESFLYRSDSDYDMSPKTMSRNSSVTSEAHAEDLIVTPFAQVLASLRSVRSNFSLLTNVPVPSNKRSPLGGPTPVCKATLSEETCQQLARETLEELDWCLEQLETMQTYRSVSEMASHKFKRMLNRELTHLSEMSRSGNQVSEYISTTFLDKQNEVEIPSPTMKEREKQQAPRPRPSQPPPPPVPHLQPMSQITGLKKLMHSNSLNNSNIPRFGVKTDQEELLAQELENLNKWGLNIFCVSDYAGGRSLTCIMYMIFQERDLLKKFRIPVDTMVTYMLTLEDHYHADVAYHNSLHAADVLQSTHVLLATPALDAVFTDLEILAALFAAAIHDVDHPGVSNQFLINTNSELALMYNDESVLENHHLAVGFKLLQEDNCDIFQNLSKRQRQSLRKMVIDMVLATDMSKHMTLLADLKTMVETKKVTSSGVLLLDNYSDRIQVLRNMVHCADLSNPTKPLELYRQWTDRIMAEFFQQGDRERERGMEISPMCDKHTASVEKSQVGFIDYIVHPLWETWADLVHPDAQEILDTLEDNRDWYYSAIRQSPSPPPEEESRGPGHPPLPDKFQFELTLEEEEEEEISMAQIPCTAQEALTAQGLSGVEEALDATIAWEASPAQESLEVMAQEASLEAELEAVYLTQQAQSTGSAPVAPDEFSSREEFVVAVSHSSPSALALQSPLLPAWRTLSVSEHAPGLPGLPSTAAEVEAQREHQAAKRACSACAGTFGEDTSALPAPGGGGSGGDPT

Structure (SMILES) | Effect [1] | Effect [2] | Ki [3] [nM] | Ki [4] [nM] | Ki [5] [nM] | Ki [6] [µM] | Ki [7] [nM] | Ki [8] [nM]
CC1CC(=O)NN=C1c1ccc(-n2ccnc2)cc1 (stereo not given) [CI-930] | – | – | – | > 50000 | > 50000 | > 50 | > 50000 | > 50000
COc1cccc(OC[C@H](C)c2nc3c(N)ncn(Cc4ccc(OC)c(OC5CCCC5)c4)c-3n2)c1 | inactive | inactive | 1470 | 493 | 322 | 5.2 | 5050 | 430
COc1ccc(Cn2cnc(N)c3nc(C(C)(C)COc4ccc(C(=O)O)cc4)nc2-3)cc1OC1CCCC1 | inactive | inactive | 5230 | 4300 | > 50000 | > 50 | > 50000 | > 50000

Compounds with a lower Ki [4], results first:

Effect [1] | Effect [2] | Ki [3] [nM] | Ki [4] [nM] | Ki [5] [nM] | Ki [6] [µM] | Ki [7] [nM] | Ki [8] [nM] | Structure (SMILES)
inactive | inactive | 436 | 172 | 141 | 3.9 | 2890 | 270 | CCNc1ncn(Cc2ccc(OC)c(OC3CCCC3)c2)c2nc(C(C)C)nc1-2
inactive | inactive | 25 | 8 | 4.9 | 0.155 | 312 | 7.6 | COc1ccc(Cn2cnc(N)c3nc(C(C)(C)COc4ccc(C(N)=O)cc4)nc2-3)cc1OC1CCCC1
inactive | inactive | 9.3 | 3 | 5.5 | 0.103 | 246 | 5.2 | COC(=O)c1ccc(OCC(C)(C)c2nc3c(N)ncn(Cc4ccc(OC)c(OC5CCCC5)c4)c-3n2)cc1
